IDE inh: human IDE inhibitors in live cells, primary screen, fluorescence polarization, HEK cells, FAbetaB substrate | AID 434962, 2010 | inhibition, % at 5.59 µM | FAbetaB cleavage | Insulin-degrading enzyme (Homo sapiens), P14735 | 0.41% of 320,000 active;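 active means percent inhibition above the average of all tested compounds plus 3 SD, set per screening campaign, cut at about 16% in these data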;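 further: IDE supplied by intact live HEK cells; FP after avidin binding of uncleaved biotin substrate so inhibition keeps polarization high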
CSN deneddyl inh: inhibitors of CSN-mediated cullin deneddylation, primary screen, biochemical, fluorescence polarization, uHTS; COP9 signalosome complex subunit 5 (Homo sapiens), Q92905; Purified CSN, SCF-Nedd8-OG deneddylation; inhibition, % at 12.5 µM; 0.38% of 360,000 active;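 active means pattern-corrected inhibition above about 35%, with an unprinted fluorescence ratio check between 0.5 and 1.5, limit read from the data, passing the limit was not always enough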
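Test system: Human Csn5 produced in HEK293T cells | Compound: 12.5 µM single point | Times: 90 min, room temperature | Signal: Fluorescence polarization readout | Read-out basis: % inhibition of substrate cleavage by Csn5 | Controls: no-enzyme wells high, enzyme-with-substrate wells low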
IDE cell activ: human IDE activators in live cells, primary screen, fluorescence polarization, HEK cells, FAbeta-B substrate. AID 493087, 2011. activation, % at 5.96 µM. FAbeta-B cleavage; 0% vehicle, 100% cell-free pure enzyme wells. 0.073% of 340,000 active. Insulin-degrading enzyme (Homo sapiens), P14735;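 active means activation above the mean of all tested compounds plus 3 SD, set per screening campaign, cut at about 17% in these data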
HNF4A DNA FP: change in binding of human HNF4A to DNA, primary screen, biochemical, fluorescence polarization, FITC-DNA | 1 h | 0.3% of 360,000 active | Hepatocyte nuclear factor 4-alpha (Homo sapiens), P41235 | activity change, % at 10 µM | AID 1224865, 2016; in the data active means activity change above about 30%, passing the limit was not always enough
Target sequence (P41235 whole entry, looked up): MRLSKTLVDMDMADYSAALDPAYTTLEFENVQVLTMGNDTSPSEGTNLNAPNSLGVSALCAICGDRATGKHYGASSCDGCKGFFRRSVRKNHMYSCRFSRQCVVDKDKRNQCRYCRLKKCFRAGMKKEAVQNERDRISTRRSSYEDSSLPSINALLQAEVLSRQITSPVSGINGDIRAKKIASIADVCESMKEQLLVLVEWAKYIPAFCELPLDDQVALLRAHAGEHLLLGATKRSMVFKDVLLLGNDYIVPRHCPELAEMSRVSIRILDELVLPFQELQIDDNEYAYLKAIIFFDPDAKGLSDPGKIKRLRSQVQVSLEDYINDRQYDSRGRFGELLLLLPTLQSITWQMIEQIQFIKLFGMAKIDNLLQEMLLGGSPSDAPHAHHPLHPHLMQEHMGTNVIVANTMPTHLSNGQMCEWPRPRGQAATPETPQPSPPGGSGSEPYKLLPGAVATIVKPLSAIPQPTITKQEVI
TPT1 inhibitor: Candida albicans TPT1 enzyme inhibitors, primary screen, biochemical, fluorescence polarization. tRNA 2'-phosphotransferase TPT1 (Candida albicans SC5314). recombinant caTPT1, FP RNA substrate dephosphorylation. inhibition, % at 5 µM. 0.81% of 300,000 active;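 active means inhibition above the mean of all tested compounds plus 3 SD, set per screening campaign, cut at about 24% in these data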
Rpn11 inh: Rpn11 (PSMD14) deubiquitinase inhibitors, primary screen, biochemical, fluorescence polarization, uHTS; 26S proteasome non-ATPase regulatory subunit 14 (Homo sapiens), O00487; human 26S proteasome, Ub4-pepOG fluorescence polarization; 20S core pre-blocked with epoxomicin; calls only at 20 µM; 0.59% of 360,000 active;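 active means inhibition at 20 µM, scaled to each plate's controls, above about 33%, limit read from the data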
TPT1 inh confirm: Candida albicans TPT1 inhibitors, confirmation, biochemical, fluorescence polarization, triplicate; recombinant caTPT1, RNase T1 coupled; 74% of 2,400 active; inhibition, % at 5 µM; shares compounds with TPT1 inhibitor;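 active means inhibition above the primary screen limit, the mean inhibition of all tested compounds plus 3 SD, cut at about 25% in these data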
RNase T1 inh: RNase T1 inhibitors, counter-screen for TPT1 inhibitor project, biochemical, fluorescence polarization. shares compounds with TPT1 inhibitor. RNase T1 cleavage, 1536-well. inhibition, % at 5 µM. 83% of 2,400 active. AID 2153, 2009;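 active means inhibition above the solvent-only control well mean plus 3 SD, limit set per screening run, cut at about 23% in these data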;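 further: inhibitors block cleavage so intact labeled substrate keeps polarization high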
Rpn11 inh conf: Rpn11 (PSMD14) deubiquitinase inhibitors, confirmation, biochemical, fluorescence polarization, single concentration | shares compounds with Rpn11 inh | purified human 26S proteasome, Ub4-pepOG fluorescence polarization; proteasome pretreated with epoxomicin | inhibition, % at 20 µM | 29% of 1,900 active | AID 602318, 2012
MMP-2 inh: MMP-2 enzyme inhibition, confirmation, counter-screen for RPN11 inhibitor project, biochemical, fluorescence, single concentration; shares compounds with Rpn11 inh; recombinant MMP-2, FRET peptide cleavage fluorescence; inhibition, % at 20 µM; 4% of 1,900 active; AID 602330, 2012;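 further: human MMP-2 activated beforehand with APMA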
Thrombin inh: bovine thrombin protease inhibition, confirmation, counter-screen for Rpn11 inhibitor project, biochemical, fluorescence polarization, single concentration; shares compounds with Rpn11 inh; inhibition, % at 20 µM; bovine thrombin cleavage of Ub4-pepOG; AID 602333, 2012; 13% of 1,900 active;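 active means mean inhibition at least 40% at 20 µM, or signal 3 deviations below plate average, so some actives read negative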
HNF4a DNA conf: change in HNF4A binding to DNA, retest, confirmation, biochemical, fluorescence polarization, FITC-DNA; shares compounds with HNF4A DNA FP; 1 h; activity change, % at 12.5 µM; 99% of 210 active; call rule not given here
Hits are given with their value; - = inactive; . = not tested or not shown; + = active, no number. Compounds with a hit are over-represented: about 1.7% of the library has one in this group of screens. Unless noted, no stated cut-off is given here; in the data, active means inhibition above about 40%; inactive means the rest.

SMILES	IDE inh	CSN deneddyl inh	IDE cell activ	HNF4A DNA FP	TPT1 inhibitor	Rpn11 inh	TPT1 inh confirm	RNase T1 inh	Rpn11 inh conf	MMP-2 inh	Thrombin inh	HNF4a DNA conf
CC(=O)N1CCOc2ccc(S(=O)(=O)Nc3ccc(C)cn3)cc21	-	-	-	-	-	-	.	.	.	.	.	.
O=C(C1CCCCN1S(=O)(=O)c1ccccc1)N1CCN(C(c2ccccc2)c2ccccc2)CC1 (configuration not stated)	-	-	-	-	-	-	.	.	.	.	.	.
CSc1nsc(/C=C/Nc2cccc(Cl)c2)c1C#N	-	-	-	40	36	-	26	34	.	.	.	41
COc1ccc2[nH]cc(/C=C/c3cc[n+](C)cc3)c2c1	-	-	-	52	71	+	83	90	114	-	114	114
CSc1nsc(/C=C/Nc2ccc(Cl)cc2)c1C#N	-	-	-	40	32	+	70	82	-	-	-	61
CNc1cc(N2CCCCCC2)ccc1[N+](=O)[O-]	-	-	-	-	-	-	.	.	.	.	.	.
Cc1ccc(C(=O)C2=C(O)C(=O)N(c3ncccn3)C2c2ccc(Br)cc2)o1 (configuration not stated)	-	.	.	.	-	.	.	.	.	.	.	.
COc1ccc(-n2c(C)cc(/C=C3\SC(=S)NC3=O)c2C)cc1	-	-	-	40	30	+	24	36	-	-	-	59
CC(OC(=O)c1ccc(Br)o1)C(=O)Nc1ccc2c(c1)OCCO2 (configuration not stated)	-	-	-	-	.	-	.	.	.	.	.	.
CCc1ccc(NC(=O)/C(C#N)=C/c2cc3ccc(C)cc3nc2N2CCOCC2)cc1	-	-	-	-	-	.	.	.	.	.	.	.
Cc1ccc(C)c(N(CC(=O)N/N=C/c2ccc(-c3ccc([N+](=O)[O-])cc3)o2)S(=O)(=O)c2ccccc2)c1	-	44	-	93	41	.	51	61	.	.	.	54
COc1cc(O)c(C=NN2C(=O)CSC2=S)c(OC)c1	.	-	.	-	.	-	.	.	.	.	.	.
CN1C(=O)/C(=C/C=C2/CCCN2C)N(C)C1=S	-	-	-	46	41	+	90	102	56	-	-	82

Screens from PubChem.
